Source: ChEMBL document CHEMBL3244411, “A new warfarin metabolite: structure and function” (J Med Chem, 1978)

What was measured:
Type in all cases: ADME
[1] = Drug metabolism in rat liver microsomes assessed as cytochrome P450-mediated 6-hydroxywarfarin metabolite formation measured for 10 mins by LC-UV analysis
Outline: (§1)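 Time course with (S)-warfarin in uninduced rat liver microsomes (cytochrome P-450 1.0 nmol/mg protein; protein 2 mg/mL) at 37 °C and pH 7.4. NADPH-supported TES–MgCl2 incubation, with products quantified by LC. Single determination from a pool of five rats.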

[2] = Drug metabolism in rat liver microsomes assessed as cytochrome P450-mediated 4-hydroxy-3-(3-oxo-1-phenyl-1-butenyl)-2H-1-benzopyran-2-one metabolite formation measured for 10 mins by LC-UV analysis; outline: as §1
[3] = Drug metabolism in rat liver microsomes assessed as cytochrome P450-mediated 7-hydroxywarfarin metabolite formation measured after 10 mins by LC-UV analysis; outline: as §1
[4] = Drug metabolism in rat liver microsomes assessed as cytochrome P450-mediated 6-hydroxywarfarin metabolite formation measured after 10 mins by LC-UV analysis; outline: as §1
[5] = Drug metabolism in rat liver microsomes assessed as cytochrome P450-mediated 4'-hydroxywarfarin metabolite formation measured after 10 mins by LC-UV analysis; outline: as §1
[6] = Drug metabolism in rat liver microsomes assessed as cytochrome P450-mediated 4-hydroxy-3-(3-oxo-1-phenyl-1-butenyl)-2H-1-benzopyran-2-one metabolite formation measured after 10 mins by LC-UV analysis; outline: as §1
[7] = Drug metabolism in PCN-induced rat liver microsomes assessed as cytochrome P450-mediated 4-hydroxy-3-(3-oxo-1-phenyl-1-butenyl)-2H-1-benzopyran-2-one metabolite formation at 0.15 mmol measured per nmol of CYP450 under acidic conditions by LC-UV analysis in presence of cumene hydroperoxide
Outline: (§2)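 Liver microsomes from PCN-induced rats (100 mg/kg/day ip in corn oil for 3 days), 200 mL at 2.0 mg protein/mL in TES–MgCl2, pH 7.4, with (R)-warfarin sodium 1.5 × 10^-4 mol. Preincubated 5 min at 37 °C with shaking, started with cumene hydroperoxide 1.6 × 10^-4 mol, given a second equal addition at 10 min, stopped at 30 min on ice. Product isolated by preparative C18 LC.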

[8] = Drug metabolism in rat liver microsomes assessed as cytochrome P450-mediated 4'-hydroxywarfarin metabolite formation measured for 10 mins by LC-UV analysis; outline: as §1
[9] = Drug metabolism in rat liver microsomes assessed as cytochrome P450-mediated 7-hydroxywarfarin metabolite formation measured for 10 mins by LC-UV analysis; outline: as §1
[10] = Drug metabolism in phenobarbital-induced rat liver microsomes assessed as cytochrome P450-mediated 4-hydroxy-3-(3-oxo-1-phenyl-1-butenyl)-2H-1-benzopyran-2-one metabolite formation at 3 umol measured per nmol of CYP450 under acidic conditions by LC-UV analysis in presence of cumene hydroperoxide
Outline: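 Phenobarbital-induced rat liver microsomes (100 mg/kg/day ip for 3 days) with 8.0 mg protein and warfarin sodium 3.0 × 10^-6 mol in 4.0 mL TES–MgCl2 buffer, pH 7.4, at 37 °C. No NADPH generating system; started with cumene hydroperoxide 3.3 × 10^-5 mol and stopped after 5 min. Products quantified by LC against external standards.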

[11] = Drug metabolism in PCN-induced rat liver microsomes assessed as cytochrome P450-mediated 4-oxo-3-(3-oxo-1-phenylbut-1-enyl)-4H-chromen-2-olate metabolite formation at 0.15 mmol measured under basic conditions by LC-UV analysis in presence of cumene hydroperoxide; outline: as §2
[12] = Activity at cytochrome P450 in rat liver microsomes treated with (R)-warfarin measured for 10 mins by LC-UV analysis
Outline: (§3)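 Male Wistar rat hepatic microsomes, 8.0 mg protein in 4.0 mL 0.01 M TES-0.002 M MgCl2, pH 7.4. Enantiopure warfarin sodium 1.0 mg (3.0 × 10^-6 mol) with an NADPH-generating system (NADP 1.25 μmol, glucose 6-phosphate 62.1 μmol). Preincubated 1.0 min at 37 °C, started with G6P dehydrogenase 5.0 units, stopped after 10 min by filtration. Metabolites separated and quantified by LC against external standards.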

[13] = Activity at cytochrome P450 in rat liver microsomes treated with (S)-warfarin measured after 10 mins by LC-UV analysis; outline: as §3
[14] = Activity at cytochrome P450 in rat liver microsomes treated with (R)-warfarin measured after 10 mins by LC-UV analysis; outline: as §3
[15] = Activity at cytochrome P450 in rat liver microsomes treated with (S)-warfarin measured for 10 mins by LC-UV analysis; outline: as §3

Row | Drug metabolism [12] | Drug metabolism [13] | Drug metabolism [14] | Drug metabolism [15] | Compound | Drug metabolism [1] | Drug metabolism [2] | Drug metabolism [3] | Drug metabolism [4] | Drug metabolism [5] | Drug metabolism [6] | Drug metabolism [7] [nmol/min] | Drug metabolism [8] | Drug metabolism [9] | Drug metabolism [10] [nmol/min] | Drug metabolism [11]
1 |  |  |  |  | CC(=O)C[C@H](c1ccccc1)c1c(O)c2ccccc2oc1=O | metabolite_detected | metabolite_detected | metabolite_detected | metabolite_detected | metabolite_detected | metabolite_notdetected | 0.423 | metabolite_detected | metabolite_detected | 0.15 | metabolite_detected
2 | metabolite_detected | metabolite_detected | metabolite_detected | metabolite_detected | CC(=O)CC(c1ccc(O)cc1)c1c(O)oc2ccccc2c1=O (stereo not given) |  |  |  |  |  |  |  |  |  |  | 
